A selection: hits, their analogues and other compounds. The true share with any hit is near 3.9%.
Pf gametocyte: P. falciparum stage V gametocyte viability inhibition | inhibition, % at 10.9 µM | actives 0.065% (n = 150,000) | P. falciparum stage V gametocytes, ATP luminescence, 24 h;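 active means inhibition above the mean plus 3 SD of compounds within the control limits, set per campaign, cut at about 38% in these data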;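 further: 0% = DMSO wells and 100% = medium only without gametocytes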
STAT3 activator: activators of IL-6 induced STAT3 signaling; U3A cells, IL-6 STAT3-luciferase reporter, luminescence; 100% = signal with IL-6 EC80 alone; actives 0.91% (n = 190,000); activation (% of control), % at 5.6 µM;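 active means activation above the screen-wide mean of compound activation plus 3 SD, cut at about 130% in these data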;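 further: 0% = background luminescence of wells with medium and substrate only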
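system = STAT3-luciferase reporter U3A cells | reagent = IL-6 stimulus at 33 ng/mL final | timing = 1 h compound pre-exposure, 6 h IL-6 stimulation, 37 °C | measured by = luminescence | evaluation = % activation versus median of IL-6-stimulated wells | control set = IL-6-only wells as 100% reference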
APP 5'UTR act: APP 5'UTR luciferase reporter activation. AID 1276. SH-SY5Y APP 5'UTR luciferase reporter, luminescence; zero percent = DMSO vehicle wells. activation, % at 2 µM. actives 1% (n = 190,000);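 active means activation above a set limit, based on mean plus 3 SD of controls, cut at about 140% in these data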
NF-kB expr up: raises NF-kB expression in human neuronal cells; NF-kB reporter expression; hits give high values; fold change at 12.5 µM; actives 1.6% (n = 190,000); AID 1239; in the data active means fold change above about 3.3
STAT1 act: STAT1 signaling activation. NIH 3T3 STAT1-luciferase reporter, IFN-gamma, luminescence; 100% = IFN-gamma alone, no compound. AID 932. actives 2.6% (n = 200,000). activation (% of control), % at 5.5 µM;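 active means activation above the screen-wide mean activation plus 3 SD, cut at about 130% in these data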;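 further: raw ratio to IFN-gamma control signal so 100% means no change and 0% no light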
STAT1 blocker: inhibitors of IFN-gamma induced STAT1 signaling; NIH 3T3 STAT1-luciferase reporter, luminescence; inhibition, % at 5.5 µM; actives 0.35% (n = 200,000); AID 920;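 active means inhibition above a set limit, the mean inhibition across all tested compounds plus 3 SD, cut at about 34% in these data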;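 further: 0% = IFN-gamma with DMSO and 100% = IFN-gamma with 300 µM nifuroxazide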
STAT1 activ conf: confirmation of STAT1 signaling activators; shares compounds with STAT1 act; NIH 3T3 STAT1-luciferase reporter, IFN-gamma potentiation, luminescence; 100% = IFN-gamma EC80 alone, no compound; activation (% of control), % at 5.7 µM; actives 97% (n = 1,200); AID 1262;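 active means activation above a set limit carried over from the earlier primary STAT1 screen, cut at about 140% in these data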;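 further: simple ratio to median IFN-gamma plus DMSO wells so 0% means no light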
NFkB act STAT1ct: NF-kappaB activation in STAT1 activator counter-screen; shares compounds with STAT1 act; HEK293T NF-kB luciferase reporter, TNF-alpha stimulated, luminescence; 100% = TNF-alpha with vehicle only; activation (% of control), % at 5.7 µM; actives 43% (n = 1,200);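 active means activation above the mean of solvent-only control wells plus 3 SD, set per campaign, cut at about 130% in these data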;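 further: TNF-alpha given at a submaximal dose yielding about 80% of full reporter signal; values are well signal over median control so 100% means no change and 0% no light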
STAT3 act 2: counter-screen for STAT1 activators: human STAT3 activation; U3A cells STAT3-luciferase reporter, IL-6, luminescence; cells lack STAT1; 100 = IL-6 alone, no compound effect; actives 46% (n = 1,200); shares compounds with STAT1 act; activation (% of control), % at 5.7 µM;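 active means activation above the solvent-only control well mean plus 3 SD, set per plate batch, cut at about 110% in these data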;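 further: 0% = no luminescence and 100% = median IL-6 plus DMSO wells; higher means more STAT3 reporter activation so hits are non-selective activators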
* = called active by the depositor; . = not tested or not shown.

SMILES	Pf gametocyte	STAT3 activator	APP 5'UTR act	NF-kB expr up	STAT1 act	STAT1 blocker	STAT1 activ conf	NFkB act STAT1ct	STAT3 act 2
CC(C)CC(=O)Nc1ccc2nn(-c3ccccc3)nc2c1	.	93	179*	6.3*	177*	-87	224*	149*	109
COc1ccc(/C=N/Nc2ncc(Br)cn2)c(OC)c1	26	85	42	3.7*	165*	-73	204*	134*	114*
CCC1CCCCN1C(=O)CCc1nnc(Cc2cc(OC)ccc2OC)o1 (stereo not given)	-6	.	.	.	.	.	.	.	.
O=C(Nc1ccc2c(c1)CCC2)c1c(F)cccc1Cl	11	102	100	4.2*	175*	-84	196*	140*	112*
Nc1cccn2c(-c3ccc(Cl)c(Cl)c3)cnc12	0	115	211*	12*	151*	-55	102	131	159*
CC(=O)c1cccc(NC(=S)NC(=O)c2ccc(Cl)cc2)c1	26	108	10	2.5	162*	-70	173*	118	108
COc1ccc(C(=O)CSc2nnc3ccccn23)cc1OC	.	115	11	1.3	104	-6	.	.	.
C/C(=N/NC(=O)c1ccoc1C)c1cccc(NC(=O)C2CC2)c1	15	108	116	1.6	159*	-67	110	109	100
Cc1[nH]nc2c1C(c1ccc(-c3ccc(Cl)cc3)o1)C(C#N)=C(N)O2 (stereo not given)	.	101	6	0.68	113	-14	.	.	.
COc1ccc(C(O)c2nc3ccccc3s2)cc1 (stereo not given)	.	78	-1	1.2	106	-7	.	.	.
COc1ncccc1-c1nnn(-c2ccc(F)cc2)n1	16	.	106	3.8*	155*	-57	194*	132	112*
O=C(O)CN1C(=O)C2C3CC(C2C1=O)C1C(c2ccc(F)cc2)c2sc(=O)[nH]c2SC31 (stereo not given)	-22	101	-5	1.1	104	-6	.	.	.
Brc1ccccc1OCCCn1cnc2ccccc21	18	102	73	6.7*	158*	-79	186*	138*	107
CNC(=O)c1ccc(-c2nc(-c3ccccc3)cs2)cc1	5	93	71	2.4	169*	-79	174*	132	92
COc1ccc(-c2nn(-c3ccccc3)cc2C(=O)Nc2nccs2)cc1	-8	81	.	0.33	99	4	.	.	.
O=C(NC1CCCCC1)C(=S)NCCc1ccccc1	.	97	24	1.4	115	-19	.	.	.
Clc1cccc(/C=N/Nc2ncnc3ccccc23)c1	-6	133	.	4.4*	162*	-67	227*	143*	134*
CN(c1ccccc1)c1ccc(/C=N/N2CCOCC2)cc1	13	99	97	6.8*	172*	-81	197*	129	108
Cc1[nH]c2ccccc2c1C(=O)C(=O)NCCOc1ccccc1	2	91	-10	1.7	94	5	.	.	.
O=C(CN1CCN(Cc2cccc(F)c2)CC1)NCc1ccccc1	8	.	.	.	.	.	.	.	.
CCOC(=O)c1sc(NC(=O)c2sccc2C)cc1C	16	82	154*	12*	152*	-56	252*	129	101
c1ccc(CSc2ccc(-c3cccs3)nn2)cc1	.	92	124	4.8*	165*	-72	184*	134*	99
CCOC(=O)CSc1nc(-c2ccncc2)ccc1C#N	1	104	185*	8.9*	159*	-64	190*	131	106
O=C(Nc1nc2c(s1)CCCC2)Oc1ccccc1	-44	106	-2	1.3	105	-5	.	.	.
Cc1c(C(=O)N2CCc3ccccc32)oc2ccccc12	.	107	156*	8.2*	155*	-62	217*	141*	150*
SMILES	Pf gametocyte	STAT3 activator	APP 5'UTR act	NF-kB expr up	STAT1 act	STAT1 blocker	STAT1 activ conf	NFkB act STAT1ct	STAT3 act 2
O=S1(=O)CCO[C@H]2Cc3ccccc3[C@H]2N1Cc1ccc(F)cc1	11	.	.	.	.	.	.	.	.
CCn1c(C)cc(/C=C2/NC(=O)N(c3ccccc3)C2=O)c1C	8	101	89	0.95	168*	-78	187*	139*	103
N/C(=N\OC(=O)c1ccc(F)cc1)c1cccc([N+](=O)[O-])c1	-2	.	.	.	.	.	.	.	.
O=c1[nH]c(-c2cccnc2)nc2sc(-c3ccccc3)cc12	.	93	-75	0.97	114	-19	.	.	.
CC1Cc2ccccc2N1C(=O)/C=C/c1cccc(F)c1 (stereo not given)	-11	99	189*	6.3*	158*	-62	202*	141*	106
CC(C)(C)c1ccc(OCCCn2ccnc2)cc1	8	.	.	.	.	.	.	.	.
O=C(c1ccccc1)c1cc(F)c(N2CCOCC2)cc1Cl	.	100	11	1.3	106	-7	.	.	.
Cc1ccccc1Nc1nc(N)nc(CSc2ccc(F)cc2)n1	-5	101	168*	6*	156*	-65	195*	127	125*
Cc1cc(C)n(-c2nnc(NC(C)(C)C)nn2)n1	.	107	23	2.4	122	-25	.	.	.
COC(=O)C(C)N1C(=O)S/C(=C/c2cc(C)n(-c3ccccn3)c2C)C1=O (stereo not given)	.	107	59	3.6*	152*	-45	173*	133*	116*
O=C(COc1ccccc1[N+](=O)[O-])Nc1cc(C(=O)O)cc(C(=O)O)c1	-18	108	1	1.2	101	-1	.	.	.
CC(=O)Nc1ccc(NC(=O)c2c(C)c(-c3ccccc3)nc3ccccc23)cc1	-19	.	.	.	.	.	.	.	.
Cc1ccc(/C=C/C(=O)N2CCc3ccccc32)o1	-18	91	168*	8.2*	180*	-92	224*	138*	109
COc1ccccc1/C=C/C(=O)NCCC1=CCCCC1	.	113	52	0.97	159*	-65	170*	128	134*
FC(F)(F)c1ccnc(NCc2ccco2)n1	-1	.	.	.	.	.	.	.	.
Cc1c(-c2nc(N)nc(Nc3ccc(F)cc3)n2)oc2ccccc12	4	102	152*	3.3*	156*	-65	183*	142*	106

Screening data deposited in PubChem by several laboratories.
